Experimental data from ChEMBL document CHEMBL1124846, “Synthesis, antiproliferative, and antiviral activity of certain 4-substituted and 4,5-disubstituted 7-[(1,3-dihydroxy-2-propoxy)methyl]pyrrolo[2,3-d]pyrimidines” (J Med Chem, 1990).
“And” between values parts separate entries of the source, which are not always exact repeats. Equal values may be shown once.

Tests used:
[1] = tested on: Human betaherpesvirus 5; assay: Inhibition of human cytomegalovirus (HCMV) in plaque reduction assay; format: functional, organism-based
Method in brief: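 HCMV Towne strain (plaque-purified P0) plaque reduction in HFF monolayers in MEM(E) with 10% FBS. Inoculum held about 50 PFU, with compound dissolved in the overlay medium. IC50 came from linear regression of percent inhibition against log concentration, with ganciclovir or acyclovir positive controls in every set; two to five experiments.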

[2] = Cytotoxic activity against HFF cells.; format: cell-based; conditions: Homo sapiens
Method in brief: (§1)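 Cytotoxicity was scored visually in uninfected HFF or BSC-1 monolayers within the plaque-reduction assays. Drug-induced cytopathology was read at 35- and 60-fold magnification on a 0 to 4+ scale on the day plaques were stained and counted.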

[3] = tested on: Neoplastic cell line; assay: Cytotoxic activity against KB cells.; format: cell-based; conditions: Homo sapiens
Method in brief: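 KB cells (human oral epidermoid carcinoma) grown in MEM(H) with 5% FBS. Compound effect on incorporation of radiolabelled precursors into DNA, RNA and protein was measured. IC50s came from linear regression of percent inhibition against log concentration, and the three IC50s were averaged.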

[4] = tested on: L1210; assay: In vitro inhibition of L1210 cell growth.; format: functional, Mus musculus; set-up: concentration or dose not given beside the values
Method in brief: (§2)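 Murine L1210 leukemia cells in static suspension culture in Fischer's medium with compound for 4 days. Growth rate is the ratio of control to treated population doubling time; where the rate changed, the final rate was used. IC50 is the concentration giving 50% of control growth rate; single-concentration value at 100 μM.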

[5] = tested on: L1210; assay: In vitro inhibition of L1210 cell growth to half of the control rate; format: functional, cell-based; conditions: Mus musculus; method in brief: as §2
[6] = Cytotoxic activity against BSC cells; format: cell-based; conditions: Cercopithecidae; method in brief: as §1
[7] = tested on: Human alphaherpesvirus 1; assay: Inhibition of herpes simplex virus (HSV-1) in plaque reduction assay; format: functional, organism-based
Method in brief: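 HSV-1 S-148 strain plaque reduction in BSC-1 monkey kidney monolayers, with about 100 PFU inoculum and compound dissolved in the overlay medium. IC50 came from linear regression of percent inhibition against log concentration, with a positive control in each set.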

[8] = tested on: Human alphaherpesvirus 1; assay: Inhibition of herpes simplex virus (HSV-1) in yield reduction assay; format: functional, organism-based

Row | Structure (SMILES) | IC50 [1] | IC50 ([1]; Human betaherpesvirus 5) | IC50 [2] | IC50 [3] | Activity [4] | IC50 [5] | IC50 [6] | IC50 [7] | IC90 [8]
1 | OC[C@H]1O[C@@H](n2cc(Br)c3c(NO)ncnc32)[C@H](O)[C@@H]1O | 3 µM | 5.6 µM | > 100 µM | > 100 µM | 10% | 25 µM |  |  | 
2 | OCC(CO)OCn1cc(Cl)c2c(NO)ncnc21 | 56 µM and 24 µM and 50 µM |  | > 100 µM |  | 41% | 75 µM |  |  | 
3 | CCNc1ncnc2c1c(Br)cn2COC(CO)CO |  | > 100 µM | > 100 µM |  | 95% |  | > 100 µM | > 100 µM | 
4 | OCC(CO)OCn1ccc2c(NO)ncnc21 |  | > 100 µM | > 100 µM |  | 100% |  |  |  | 
5 | Nc1ncnc2c1c(Cl)cn2COC(CO)CO | 8 µM | 9.8 µM | > 100 µM | > 100 µM | 6% | 2.3 µM | > 100 µM | 16 µM | 22 µM
6 | OCC(CO)OCn1cc(I)c2c(NO)ncnc21 | 18 µM and 3.2 µM |  | > 100 µM |  | 11% | 39 µM |  | 30 µM | 
7 | OCC(CO)OCn1ccc2cncnc21 |  | > 100 µM | > 100 µM |  | 100% |  |  |  | 
8 | CNc1ncnc2c1c(Br)cn2COC(CO)CO |  | > 100 µM | > 100 µM |  | 100% |  | > 100 µM | > 100 µM | 
